Experimental data published in ChEMBL document CHEMBL1140034, “Conformationally constrained analogues of diacylglycerol. 30. An investigation of diacylglycerol-lactones containing heteroaryl groups reveals compounds with high selectivity for Ras guanyl nucleotide-releasing proteins” (J Med Chem, 2008).

Assays:
[1] = biological target: Protein kinase C alpha type (Homo sapiens, UniProt P17252); test: Displacement of [3H]PDBu from human recombinant PKCalpha expressed in Escherichia coli […] (DE3)
Outline: (§1)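 Competition binding: displacement of bound [20-3H]phorbol 12,13-dibutyrate from recombinant PKC alpha or RasGRP3 measured in the presence of phosphatidylserine. IC50 obtained by fitting data points to the theoretical competition curve; Ki calculated from the corresponding IC50.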

[2] = Lipophilicity, SlogP of the compound; assay type: physicochemical; settings: octanol/water
[3] = Ratio of Ki for human recombinant PKCalpha to RasGRP3
Outline: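 Ki values for PKC alpha and RasGRP3 each come from [20-3H]PDBu displacement from the recombinant protein in the presence of phosphatidylserine, with IC50 fitted to the theoretical competition curve and converted to Ki. The ratio is Ki(PKC alpha)/Ki(RasGRP3).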

[4] = biological target: T1, Ras guanyl-releasing protein 3 (Homo sapiens, UniProt Q8IV61); test: Displacement of [3H]PDBu from RasGRP3 expressed in cells; assay type: cell-based; outline: as §1
T1 sequence (Q8IV61 whole entry): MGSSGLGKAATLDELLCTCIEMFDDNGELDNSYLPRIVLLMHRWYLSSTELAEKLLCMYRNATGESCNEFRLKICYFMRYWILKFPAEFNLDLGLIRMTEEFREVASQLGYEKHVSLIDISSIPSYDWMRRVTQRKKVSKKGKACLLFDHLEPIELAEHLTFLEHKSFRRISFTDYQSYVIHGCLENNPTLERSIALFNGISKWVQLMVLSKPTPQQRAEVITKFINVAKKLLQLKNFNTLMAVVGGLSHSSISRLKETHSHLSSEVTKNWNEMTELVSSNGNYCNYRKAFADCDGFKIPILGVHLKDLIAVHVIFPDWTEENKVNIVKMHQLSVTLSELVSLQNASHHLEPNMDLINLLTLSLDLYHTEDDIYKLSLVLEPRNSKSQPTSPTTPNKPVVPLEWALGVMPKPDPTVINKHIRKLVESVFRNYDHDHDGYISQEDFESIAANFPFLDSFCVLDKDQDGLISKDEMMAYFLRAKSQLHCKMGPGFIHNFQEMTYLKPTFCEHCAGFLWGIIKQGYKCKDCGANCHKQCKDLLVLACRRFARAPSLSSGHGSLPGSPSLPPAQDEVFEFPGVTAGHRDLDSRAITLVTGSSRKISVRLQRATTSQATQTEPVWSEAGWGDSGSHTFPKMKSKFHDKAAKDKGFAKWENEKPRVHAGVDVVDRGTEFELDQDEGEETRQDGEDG

SMILES	Ki [1]	logP [2]	Ratio Ki [3]	Ki [4]
CCCC(CCC)C(=O)OCC1(CO)C/C(=C/c2ccncc2)C(=O)O1 (centres undefined)	870 nM	2.9	20	44 nM
CN(C)c1ccc(C(=O)OCC2(CO)C/C(=C\c3ccc4ccccc4n3)C(=O)O2)cc1 (centres undefined)	150 nM	3.22	14	11 nM
COc1ccc(C(=O)OCC2(CO)C/C(=C/c3ccc4ccccc4n3)C(=O)O2)cc1 (centres undefined)	2940 nM	3.16	2	1390 nM
CN(C)c1ccc(C(=O)OCC2(CO)C/C(=C\c3ccncc3)C(=O)O2)cc1 (centres undefined)	1110 nM	2.07	19	54 nM
CN(C)c1ccc(C(=O)OCC2(CO)C/C(=C\c3ccc([N+](=O)[O-])cc3)C(=O)O2)cc1 (centres undefined)	343 nM	–	90	–
CC(C)CC(CC(=O)OCC1(CO)C/C(=C\c2ccccn2)C(=O)O1)CC(C)C (centres undefined)	4.6 nM	3.78	–	0.2 nM
CN(C)c1ccc(C(=O)OCC2(CO)C/C(=C\c3cn(C)c4ccccc34)C(=O)O2)cc1 (centres undefined)	174 nM	3.22	47	3.7 nM
CN(C)c1ccc(C(=O)OCC2(CO)C/C(=C\c3ccccn3)C(=O)O2)cc1 (centres undefined)	1020 nM	2.07	43	23.8 nM
COc1ccc(C(=O)OCC2(CO)C/C(=C\c3ccccn3)C(=O)O2)cc1 (centres undefined)	1130 nM	2.01	32	35.8 nM
COc1ccc(C(=O)OCC2(CO)C/C(=C\c3cnc4ccccc4c3)C(=O)O2)cc1 (centres undefined)	144 nM	3.16	8	17.4 nM
CN(C)c1ccc(C(=O)OCC2(CO)C/C(=C/c3cnc4ccccc4c3)C(=O)O2)cc1 (centres undefined)	4880 nM	3.22	3	1410 nM
CN(C)c1ccc(C(=O)OCC2(CO)C/C(=C/c3ccc4ccccc4n3)C(=O)O2)cc1 (centres undefined)	15800 nM	3.22	8	2040 nM
CCCC(CCC)C(=O)OCC1(CO)C/C(=C\c2ccccn2)C(=O)O1 (centres undefined)	86.3 nM	2.9	119	0.72 nM
COc1ccc(C(=O)OCC2(CO)C/C(=C/c3cccnc3)C(=O)O2)cc1 (centres undefined)	21200 nM	2.01	4	5500 nM
CN(C)c1ccc(C(=O)OCC2(CO)C/C(=C\c3cccnc3)C(=O)O2)cc1 (centres undefined)	790 nM	2.07	13	59 nM
COc1ccc(C(=O)OCC2(CO)C/C(=C\c3ccc4ccccc4n3)C(=O)O2)cc1 (centres undefined)	132 nM	3.16	16	8.2 nM
COc1ccc(C(=O)OCC2(CO)C/C(=C\c3ccc([N+](=O)[O-])cc3)C(=O)O2)cc1 (centres undefined)	136 nM	–	20	6.7 nM
CN(C)c1ccc(C(=O)OCC2(CO)C/C(=C/c3ccncc3)C(=O)O2)cc1 (centres undefined)	33200 nM	2.07	14	2360 nM

SMILES	Ki [1]	logP [2]	Ratio Ki [3]	Ki [4]
CCCC(CCC)C(=O)OCC1(CO)C/C(=C\c2ccc3ccccc3n2)C(=O)O1 (centres undefined)	51.9 nM	4.06	31	1.7 nM
CCCC(CCC)C(=O)OCC1(CO)C/C(=C\c2cccnc2)C(=O)O1 (centres undefined)	76 nM	2.9	47	1.6 nM
CCCC(CCC)C(=O)OCC1(CO)C/C(=C/c2ccccn2)C(=O)O1 (centres undefined)	1370 nM	2.9	16	83 nM
COc1ccc(C(=O)OCC2(CO)C/C(=C/c3ccccn3)C(=O)O2)cc1 (centres undefined)	27100 nM	2.01	11	2470 nM
COc1ccc(C(=O)OCC2(CO)C/C(=C/c3cnc4ccccc4c3)C(=O)O2)cc1 (centres undefined)	5100 nM	3.16	6	907 nM
COc1ccc(C(=O)OCC2(CO)C/C(=C\c3cccnc3)C(=O)O2)cc1 (centres undefined)	810 nM	2.01	10	81 nM
CCCC(CCC)C(=O)OCC1(CO)C/C(=C\c2cnc3ccccc3c2)C(=O)O1 (centres undefined)	13.8 nM	4.06	27	0.52 nM
CCCC(CCC)C(=O)OCC1(CO)C/C(=C/c2ccc3ccccc3n2)C(=O)O1 (centres undefined)	78.8 nM	4.06	17	4.6 nM
CN(C)c1ccc(C(=O)OCC2(CO)C/C(=C\c3cnc4ccccc4c3)C(=O)O2)cc1 (centres undefined)	755 nM	3.22	6	137 nM
COc1ccc(C(=O)OCC2(CO)C/C(=C\c3ccncc3)C(=O)O2)cc1 (centres undefined)	1450 nM	2.01	27	54.2 nM
CN(C)c1ccc(C(=O)OCC2(CO)C/C(=C/c3cccnc3)C(=O)O2)cc1 (centres undefined)	34100 nM	2.07	20	1970 nM
COc1ccc(C(=O)OCC2(CO)C/C(=C\c3cn(C)c4ccccc34)C(=O)O2)cc1 (centres undefined)	212 nM	3.46	64	3.3 nM
COc1ccc(C(=O)OCC2(CO)C/C(=C/c3ccncc3)C(=O)O2)cc1 (centres undefined)	25400 nM	2.01	7	3660 nM
CCCC(CCC)C(=O)OCC1(CO)C/C(=C/c2cccnc2)C(=O)O1 (centres undefined)	3270 nM	2.9	5	670 nM
CC(C)CC(CC(=O)OCC1(CO)C/C(=C\c2cn(C)c3ccccc23)C(=O)O1)CC(C)C (centres undefined)	14.8 nM	5.24	–	0.7 nM
CCCC(CCC)C(=O)OCC1(CO)C/C(=C/c2cnc3ccccc3c2)C(=O)O1 (centres undefined)	177 nM	4.06	5	32.2 nM
CCCC(CCC)C(=O)OCC1(CO)C/C(=C\c2ccncc2)C(=O)O1 (centres undefined)	627 nM	2.9	45	13.8 nM
CCCC(CCC)C(=O)OCC1(CO)C/C(=C\c2cn(C)c3ccccc23)C(=O)O1 (centres undefined)	29.7 nM	4.36	165	0.18 nM
